MT stabilizer – stabilizes microtubules in HeLa cells | HeLa tubulin immunostaining HCS, 24 h; share of cells brighter than vehicle mean+2SD | % tubulin-high responders, % at 10 µM | hit rate 0.83% among 200,000 | AID 2205;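 active = plate Z-score above 3 for both tubulin-high and condensed-nucleus cell shares, with cell loss under 80%, at 10 µM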;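 also: anti alpha tubulin signal scored within the nucleus-defined area of each cell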
b-catenin transl – beta-catenin nuclear translocation modulation; HeLa beta-catenin nuclear translocation, immunofluorescence imaging; nuclear translocation activity, % at 5 µM; hit rate 0.3% among 190,000; AID 1665;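 active = nuclear translocation activity above 50% at 5 µM, with a well cell count of 50 or more; inconclusive = wells under 50 cells across six images, flagged as toxic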;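 also: per-cell ratio of nuclear to cytoplasmic median beta-catenin stain intensity; plate controls were DMSO negative control for no effect and GSK-3 inhibitor IX positive control for full effect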
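Test system: HeLa cells, endogenous beta-catenin; Compound: single 5 µM dose plus 0.02–20 µM confirmation series; Times: compound exposure 24 h at 37°C; Signal: fluorescence imaging of beta-catenin antibody stain plus DAPI; Read-out: % activation, nuclear-to-cytoplasmic median beta-catenin signal ratio per cell.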
ROMK primary – modulators of human ROMK potassium channel; P48048; Tet-inducible ROMK, thallium flux fluorescence; actives lie on both sides; B-score at 10 µM; hit rate 2% among 130,000;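 active = signal ratio slope over the read window, or its plate-corrected B-score, at least 3 SD from the plate mean, either direction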;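 also: B-score of the F/F0 ratio slope over 7 to 12 s after thallium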
Target sequence (P48048 whole entry, looked up): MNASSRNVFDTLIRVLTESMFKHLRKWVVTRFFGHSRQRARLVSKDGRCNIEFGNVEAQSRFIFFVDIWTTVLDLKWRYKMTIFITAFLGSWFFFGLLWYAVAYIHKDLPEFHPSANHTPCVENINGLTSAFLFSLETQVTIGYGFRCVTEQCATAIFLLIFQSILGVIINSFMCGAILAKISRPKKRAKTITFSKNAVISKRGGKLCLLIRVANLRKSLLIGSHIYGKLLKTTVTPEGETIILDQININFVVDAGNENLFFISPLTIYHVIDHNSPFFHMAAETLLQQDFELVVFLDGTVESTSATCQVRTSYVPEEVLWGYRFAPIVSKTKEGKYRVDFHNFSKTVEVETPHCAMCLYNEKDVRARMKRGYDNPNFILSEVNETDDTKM
ROMK hit retest – confirmation of human ROMK potassium channel modulators; shares compounds with ROMK primary; ROMK thallium flux, fluorescence ratio; active compounds read low; normalized thallium flux (F/F0 slope) at 10 µM; hit rate 54% among 3,000;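 active = Flux at 10 µM at least 3 SD below or above vehicle control mean in one or both replicates; inconclusive = no clear call, values can overlap the other calls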
Numbers without * were called inactive; i = inactive; ? = inconclusive; . = no result shown. An excerpt weighted towards active compounds, which were near 1.9% of everything screened.

SMILES | MT stabilizer | b-catenin transl | ROMK primary | ROMK hit retest
CC(C)C(=O)Nc1ccc(C(=O)Nc2nnc(C(C)(C)C)s2)cc1 | 1.6 | 0.5 | -0.0622 | .
COC(=O)Oc1ccc(/C=N/NC(=O)CSCc2ccccc2Br)cc1OC | 3.8 | -11.1 | . | .
CCOc1ccccc1C(=O)Nc1nn[nH]n1 | 4.7 | -0.1 | 0.952 | .
N#C/C(=C\c1ccc(-c2ccc(F)cc2)o1)C(=O)Nc1nc(-c2cccs2)cs1 | 1.8 | 0.3 | . | .
COc1ccc(C(=O)Nc2ccc3c(c2)nc(CCNC(C)=O)n3C)cc1 | 1.7 | . | 2.97* | 0.0749
CCOC(=O)c1c(CN2CCN(C)CC2)oc2ccc(OC)cc12 | 4.1 | -0.4 | . | .
Cc1ccc(C)c2[nH]c(=O)c(CN(CCCN(C)C)C(=O)NCc3ccccc3)cc12 | . | 0.7 | . | .
CC1(OC(=O)C2CCCC2)C(=O)C=C2C=C(c3ccsc3)N(CCCCO)C=C2C1=O (configuration not stated) | . | -0.3 | . | .
Cc1nc(Cl)sc1C(=O)Nc1ccc(Cl)cc1 | 1.6 | . | 0.0441 | .
COc1ccc(CNC(=O)C/C(C)=N/NC(=O)COc2ccc(C)cc2Br)cc1 | 3.8 | 145.9* | 3.35* | 0.0737
Cc1c(NC(=O)/C(C#N)=C/C2CC=CCC2)c(=O)n(-c2ccccc2)n1C (configuration not stated) | 2.2 | -3.6 | -4.97* | 0.0431*
COc1ccc(OC)c(C(=O)c2ccc(C(=O)c3cc(OC)ccc3OC)cc2)c1 | 2.5 | -1.4 | . | .
O=[N+]([O-])c1cc(S(=O)(=O)NC2=NCCCCC2)ccc1NCC1CCCCC1 | 2.2 | -0.5 | -7.65* | 0.0592*
O=C(N/N=C/c1ccccc1C(=O)O)c1ccccc1Br | 3.1 | -3.0 | 0.0373 | .
COc1ccc(OC)c(/C=c2\sc3nc(-c4cccs4)nn3c2=O)c1 | 5.1 | -1.6 | . | 0.0622*
Cc1cc(/C=C2\SC(=Nc3ccc(F)cc3)NC2=O)c(C)n1-c1ccc(S(N)(=O)=O)cc1 | 14.0 | 160.2* | 3.25* | 0.0854
O=C(COc1ccc(Cl)cc1)NCc1ccncc1 | 2.1 | -1.4 | . | .
Fc1ccccc1N1CCN(C(c2cccs2)c2nnnn2CCc2ccccc2)CC1 (configuration not stated) | 2.7 | -3.1 | . | .
O=C(c1ccccc1)c1c[nH]c(C(=O)NNc2cccc(Cl)n2)c1 | 2.2 | -2.0 | 2.02* | 0.0736
CCN1/C(=C/c2ccc3ccccc3[n+]2CC)C=Cc2ccccc21 | 3.8 | . | -4.69* | 0.0377*
COc1ccc2cc(C(c3nnnn3Cc3ccc(F)cc3)N3CCCCCC3)c(=O)[nH]c2c1 (configuration not stated) | 6.7 | 3.0 | . | 0.0557*
COc1ccc(N2CCCC2=N)c(OC)c1 | . | -0.3 | . | .
COc1cc2c(cc1OC)C(c1cccs1)N(C(=O)C(C)C)CC2 (configuration not stated) | 5.7 | -0.9 | . | .
CCc1cc(CC)c(/C=N/NC(N)=O)c(CC)c1 | 4.9 | 1.5 | . | .
Cc1nn(-c2ccccc2)c(C)c1/C=N/NC(=O)c1cc(-c2ccc(Br)s2)[nH]n1 | 22.0 | 36.0 | . | .
SMILES | MT stabilizer | b-catenin transl | ROMK primary | ROMK hit retest
Cn1c(-c2ccccc2)c(/C=N/NC(=O)c2ccc(O)cc2)c2ccccc21 | . | -3.7 | . | 0.08
O=C(CNS(=O)(=O)/C=C/c1ccccc1)OC1CCOC1=O (configuration not stated) | 3.8 | -0.3 | 0.0549 | .
COc1ccc(NC(=O)c2cc3c(s2)CCC(C)C3)cc1S(=O)(=O)N1CCOCC1 (configuration not stated) | 4.7 | 0.7 | -0.307 | .
COc1ccc(C)cc1N(C(=O)c1ccccc1F)c1nc2ccccc2s1 | 3.1 | -1.9 | -2.5* | 0.0746
Cc1ccc(SC(C)C(=O)NCc2ccncc2)cc1 (configuration not stated) | 2.3 | 0.4 | 2.53* | 0.0835
CCOC(=O)c1c(CSC(=N)N)n(-c2ccc(Br)cc2)c2cc(Br)c(OC(C)=O)cc12 | 22.2 | 9.8 | -5.21* | 0.0451*
COc1ccc(C(=O)NN/C(=N/S(=O)(=O)c2ccc(C)cc2)c2ccccc2)cc1 | . | -1.3 | . | .
COc1ccc2c(c1)NC(c1ccc(N(C)C)cc1)c1cccn1-2 (configuration not stated) | . | 1.1 | . | .
Cc1ccc2oc(=O)c3cnn(CC(=O)N4CCCc5ccccc54)c3c2c1 | 4.8 | -1.9 | . | .
Cc1ccc(C(=O)N/C(=C\c2ccc(-c3ccc([N+](=O)[O-])cc3)o2)C(=O)NC2CCS(=O)(=O)C2)cc1 (configuration not stated) | 5.4 | 3.2 | . | 0.0474*
CCn1c(SCC(=O)N(C)c2c(N)n(Cc3ccccc3)c(=O)[nH]c2=O)nc2ccccc21 | . | 0.2 | . | .
O=C(c1cc2ccccc2oc1=O)N(Cc1cccc(Br)c1)C1CCS(=O)(=O)C1 (configuration not stated) | . | -2.6 | . | .
CSc1ccccc1NC(=O)CCc1ccccc1 | 2.3 | -4.6 | -0.991 | .
CCC(c1nnnn1Cc1ccc(F)cc1)N1CCN(C2CCCCC2)CC1 (configuration not stated) | 3.2 | -5.3 | -3.03* | ?
O=C1NN(c2ccc(Cl)cc2)C(=O)/C1=C\c1ccc(-c2cccc(C(=O)O)c2)o1 | 7.1 | 2.2 | 0.106 | .
COc1ccc(C2C(C#N)=C(C)NC3=C2C(=O)c2ccccc23)cc1 (configuration not stated) | 11.3 | 1.5 | -0.495 | .
O=C(O)c1ccccc1Sc1c([N+](=O)[O-])cc(C(F)(F)F)cc1[N+](=O)[O-] | 3.7 | 0.2 | 0.703 | .
Cc1cc(C(=O)CN2C(=O)NC3(CCCc4ccccc43)C2=O)c(C)n1Cc1ccccc1 (configuration not stated) | 3.5 | -7.4 | 2.05* | 0.0792
COc1cccc(C(=O)N2CCN(C(=O)c3cccc(F)c3)CC2)c1 | 1.6 | 4.2 | . | .
N#CC1=C(N)Oc2cc(O)ccc2C1c1cccs1 (configuration not stated) | 1.2 | 0.8 | -0.495 | .
Clc1ccc2nc(SCc3nnc(-c4ccccc4)o3)[nH]c2c1 | 1.9 | -2.1 | -3.41* | 0.0554*
COc1cc(OC)cc(-c2nnc(Nc3nc4c(F)cccc4s3)o2)c1 | 2.0 | -2.0 | 2.02 | .
CCOC(=O)C1CCN(c2c(NCc3ccc(C(=O)N(C)Cc4ccccc4)cc3)c(=O)c2=O)CC1 | 2.1 | 0.6 | 1.57 | .
COc1ccc(C(=O)NCc2c(CC(C)C)oc(C)c2C(=O)O)cc1 | 3.7 | -0.9 | . | 0.076
Cc1cc(OCC(=O)Nc2ccncc2)ccc1[N+](=O)[O-] | 4.1 | -3.1 | 1.29 | .
SMILES | MT stabilizer | b-catenin transl | ROMK primary | ROMK hit retest
Fc1ccc(-n2cc(-c3ccccc3)c3c(NN4CCOCC4)ncnc32)cc1 | 3.5 | 3.2 | -4.19* | 0.0481*
Cc1ccccc1NC(=S)N(CCCN1CCC(C)CC1)Cc1ccco1 | 3.6 | -0.7 | -2.52* | 0.0655*
O=C(Nc1ccc(S(=O)(=O)N2CCOCC2)cc1)c1ccc(=O)[nH]c1 | . | -1.6 | . | .
COc1cc([N+](=O)[O-])ccc1NC(=S)NC(=O)CC(C)(C)C | 4.8 | -6.1 | 0.768 | .
c1ccc(-n2cc(CNCCc3cscn3)c(-c3ccc4c(c3)OCO4)n2)cc1 | 1.7 | -1.4 | -3.1* | 0.0504*
O=c1c2ccccc2c(-c2ccccc2)nn1Cc1c(Cl)cccc1Cl | 3.4 | -2.1 | . | .
Cc1cc(=O)oc2cc(OCC3CC(c4ccccc4)=NO3)ccc12 (configuration not stated) | 31.6 | -8.0 | . | .
Cc1ccc(Cn2cccc2/C=C2/C(=N)N3C=CSC3=NC2=O)cc1 | 3.0 | -0.8 | 0.0262 | .
CCOC(=O)c1c(CSc2nc(C)cc(C)c2C#N)n(C)c2cc(Br)c(OC(C)=O)cc12 | 8.0 | 3.0 | . | .

High-throughput results as filed in PubChem.
